Measurements from ChEMBL document CHEMBL3576826, “New Monocyclic, Bicyclic, and Tricyclic Ethynylcyanodienones as Activators of the Keap1/Nrf2/ARE Pathway and Inhibitors of Inducible Nitric Oxide Synthase” (J Med Chem, 2015).
pIC50: −log10 of the molar value.

Columns and labels:
[1] = molecular target: Kelch-like ECH-associated protein 1/Nuclear factor erythroid 2-related factor 2 (Mus musculus) (UniProt Q60795+Q9Z2X8); assay: Activation of Keap1/Nrf2/ARE pathway in mouse Hepa-1c1c7 cells assessed as double induction of NQO1 specific activity after 48 hrs by bicinchoninic acid assay; format: cell-based
In short: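 Hepa1c1c7 cells, 10000 per well, grown 24 h, then exposed to increasing concentrations for 48 h. Lysed; protein by BCA assay; NQO1 specific activity measured. CD = concentration doubling NQO1 specific activity, used as inducer potency. Eight replicate wells per concentration; SD 5–10%.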

[2] = molecular target: T1, Nitric oxide synthase, inducible (Mus musculus, UniProt P29477); assay: Inhibition of iNOS in LPS-stimulated mouse RAW264.7 cells assessed as inhibition of nitric oxide production after 48 hrs by Griess assay; format: cell-based
T1 sequence (P29477 whole entry): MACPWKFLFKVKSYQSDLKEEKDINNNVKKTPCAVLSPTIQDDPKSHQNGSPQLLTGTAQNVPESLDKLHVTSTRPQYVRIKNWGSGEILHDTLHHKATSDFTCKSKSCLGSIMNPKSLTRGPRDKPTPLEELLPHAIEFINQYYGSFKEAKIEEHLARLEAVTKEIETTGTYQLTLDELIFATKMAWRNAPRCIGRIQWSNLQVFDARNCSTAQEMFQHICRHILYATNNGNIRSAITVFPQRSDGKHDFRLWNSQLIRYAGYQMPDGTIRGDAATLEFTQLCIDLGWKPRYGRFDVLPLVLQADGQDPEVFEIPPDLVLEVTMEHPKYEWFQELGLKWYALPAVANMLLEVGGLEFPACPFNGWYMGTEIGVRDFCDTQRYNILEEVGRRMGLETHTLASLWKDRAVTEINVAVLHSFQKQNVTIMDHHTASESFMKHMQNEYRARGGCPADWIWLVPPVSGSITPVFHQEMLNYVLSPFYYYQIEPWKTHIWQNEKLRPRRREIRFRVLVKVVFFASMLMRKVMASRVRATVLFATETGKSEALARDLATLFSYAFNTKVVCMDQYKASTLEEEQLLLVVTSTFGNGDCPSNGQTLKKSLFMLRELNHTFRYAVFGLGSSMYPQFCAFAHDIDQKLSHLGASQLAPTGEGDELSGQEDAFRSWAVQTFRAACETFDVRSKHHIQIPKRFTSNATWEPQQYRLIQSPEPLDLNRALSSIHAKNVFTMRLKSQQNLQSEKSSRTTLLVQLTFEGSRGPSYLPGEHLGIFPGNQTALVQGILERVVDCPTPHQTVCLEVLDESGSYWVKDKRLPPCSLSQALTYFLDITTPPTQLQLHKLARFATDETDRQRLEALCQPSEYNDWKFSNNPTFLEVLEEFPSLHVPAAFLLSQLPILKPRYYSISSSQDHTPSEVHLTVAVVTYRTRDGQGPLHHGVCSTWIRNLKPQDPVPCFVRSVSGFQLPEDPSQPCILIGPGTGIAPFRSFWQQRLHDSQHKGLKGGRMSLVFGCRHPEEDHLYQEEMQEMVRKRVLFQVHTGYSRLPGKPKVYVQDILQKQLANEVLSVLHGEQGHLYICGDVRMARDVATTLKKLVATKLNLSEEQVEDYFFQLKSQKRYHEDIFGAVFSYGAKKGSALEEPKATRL

Kelch-like ECH-associated protein 1/Nuclear factor erythroid 2-related factor 2 (Mus musculus), sequence (Q60795 whole entry, looked up): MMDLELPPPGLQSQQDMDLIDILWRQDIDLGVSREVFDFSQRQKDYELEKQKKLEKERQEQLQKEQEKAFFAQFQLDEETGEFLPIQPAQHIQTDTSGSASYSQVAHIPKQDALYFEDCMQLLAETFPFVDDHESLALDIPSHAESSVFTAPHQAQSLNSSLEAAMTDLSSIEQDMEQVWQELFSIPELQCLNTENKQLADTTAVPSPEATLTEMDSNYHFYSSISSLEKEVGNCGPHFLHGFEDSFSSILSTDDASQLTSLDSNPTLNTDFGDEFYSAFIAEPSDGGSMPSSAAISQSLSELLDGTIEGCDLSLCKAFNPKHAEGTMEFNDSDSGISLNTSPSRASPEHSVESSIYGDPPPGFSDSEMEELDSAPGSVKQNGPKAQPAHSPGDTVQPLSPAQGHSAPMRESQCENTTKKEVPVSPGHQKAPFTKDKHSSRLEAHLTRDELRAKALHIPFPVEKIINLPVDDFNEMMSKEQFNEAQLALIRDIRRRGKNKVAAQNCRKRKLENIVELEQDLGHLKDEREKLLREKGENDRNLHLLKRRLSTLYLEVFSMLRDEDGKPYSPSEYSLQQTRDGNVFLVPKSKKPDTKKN
Kelch-like ECH-associated protein 1/Nuclear factor erythroid 2-related factor 2 (Mus musculus), sequence (Q9Z2X8 whole entry, looked up): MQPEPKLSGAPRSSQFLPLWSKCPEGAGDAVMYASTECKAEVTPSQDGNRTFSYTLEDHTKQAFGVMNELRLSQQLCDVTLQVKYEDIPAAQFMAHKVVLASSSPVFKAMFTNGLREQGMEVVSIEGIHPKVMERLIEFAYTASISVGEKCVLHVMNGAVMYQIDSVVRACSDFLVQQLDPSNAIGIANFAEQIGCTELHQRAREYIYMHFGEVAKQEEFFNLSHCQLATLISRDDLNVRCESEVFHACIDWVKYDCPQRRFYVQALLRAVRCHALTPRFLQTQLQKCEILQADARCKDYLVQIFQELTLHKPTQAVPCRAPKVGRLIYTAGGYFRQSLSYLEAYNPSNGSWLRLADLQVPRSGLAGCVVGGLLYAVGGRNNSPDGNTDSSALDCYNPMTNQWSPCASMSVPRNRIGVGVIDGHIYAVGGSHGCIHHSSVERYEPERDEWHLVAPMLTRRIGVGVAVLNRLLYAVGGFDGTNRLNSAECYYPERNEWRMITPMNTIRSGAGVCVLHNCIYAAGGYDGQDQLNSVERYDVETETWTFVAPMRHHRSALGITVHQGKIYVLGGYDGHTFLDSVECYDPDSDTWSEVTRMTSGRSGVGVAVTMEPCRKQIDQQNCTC

SMILES | CD [1] | pIC50 ([2]; raw264.7) | pIC50 [2]
C#CC1(CC)C=CC(=O)C(C#N)=C1 (stereo not drawn) | 42 nM |  | 
C#CC12C=C(C#N)C(=O)C=C1c1c(Cl)cccc1C2 (stereo not drawn) | 130 nM | 6.10 | 
CC1(C)CC[C@]2(C(=O)O)CC[C@]3(C)[C@H](C(=O)C=C4[C@@]5(C)C=C(C#N)C(=O)C(C)(C)[C@@H]5CC[C@]43C)[C@@H]2C1 [BARDOXOLONE] | 2.3 nM | 7.64 | 
C#CC1(C)C=C(C#N)C(=O)c2ccccc21 (stereo not drawn) | 220 nM |  | 
C[S+]([O-])CCCCN=C=S (stereo not drawn) [SULFORAPHANE] | 200 nM |  | 6.40
C#CC12C=C(C#N)C(=O)C=C1C(C)(C)CC2 (stereo not drawn) | 100 nM | 6.70 | 
C#CC12C=C(C#N)C(=O)C=C1c1c(Br)cccc1CC2 (stereo not drawn) | 1300 nM | 6.19 | 
C#CC1(C=C)C=CC(=O)C(C#N)=C1 (stereo not drawn) | 20 nM | 7.80 | 
C#CC1(C#C)C=CC(=O)C(C#N)=C1 | 180 nM | 6.68 | 
C#CC12C=C(C#N)C(=O)C=C1c1c(C)cccc1CC2 (stereo not drawn) | 1800 nM | 6.03 | 
C#C[C@]12C=C(C#N)C(=O)C=C1[C@@]1(C)C=C(C#N)C(=O)C(C)(C)[C@@H]1CC2 (racemic) | 0.9 nM | 9.00 | 
C#CC12C=C(C#N)C(=O)C=C1c1ccccc1C2 (stereo not drawn) | 41 nM | 6.42 | 
C#CC12C=C(C#N)C(=O)C=C1c1c(Cl)cccc1CC2 (stereo not drawn) | 900 nM |  | 
C#CC1(C)C=CC(=O)C(C#N)=C1 (stereo not drawn) | 21 nM | 7.74 | 
C#CC12C=C(C#N)C(=O)C=C1CCC2 (stereo not drawn) | 56 nM | 6.80 | 
C#CC12C=C(C#N)C(=O)C=C1c1ccccc1CC2 (stereo not drawn) | 150 nM |  | 
